# Measurements: ChEMBL document CHEMBL4513216, “Probing the Open Global Health Chemical Diversity Library for Multistage-Active Starting Points for Next-Generation Antimalarials” (ACS Infect Dis, 2020)
# Assay: Toxicity liver stage against HepG2, at 10uM
# Format: cell-based
# Parameters: test concentration 10 uM, cell line HepG2-A16-CD81EGFP
# Details: human, HepG2-A16-CD81EGFP cells; read-out: INHIBITION
# Summary of the method: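 Uninfected HepG2-A16-CD81EGFP cells, 3 × 10^3 per well, 1536-well, plated on prespotted compound at 10 μM final, parasite-free screening media added to match infected plates; puromycin 10 μM positive, DMSO 0.5% negative; run in parallel with 48 h PbLuc assay at 37 °C, 5% CO2; viability by CellTiter-Glo luminescence, normalized to controls.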
row,SMILES,cytotoxicity at 10 µM [%]
1,CSCC[C@H](NC(=O)CCn1ccc2c(Br)cccc21)C(=O)O,0.633
2,CC(C)CCNC(=O)CNC(=O)N1CCc2c([nH]c3ccc(Cl)cc23)C1,6.73
3,C[C@@H](O)CNC(=O)CCc1nc2cccnc2[nH]1,-6.9
4,CN(C)CC(=O)N1CC2(CCN(Cc3ccccc3)C2)C1,5.62
5,CS(=O)(=O)N1CCCc2sc(C(=O)NC3CC3)nc21,-143
6,COCCC1COC2(CCN(C(=O)C3CCCCC3)CC2)C1 (stereo not drawn),7.4
7,O=S(=O)(C1CC1)N1CCO[C@H]2[C@H](OCC3CC3)CC[C@@H]21,5.61
8,CCOCC1CN(C(=O)c2ccnnc2)Cc2cnn(C)c21 (stereo not drawn),7.07
9,CCOCC1CN(C(=O)c2cccnc2)Cc2cnn(C)c21 (stereo not drawn),-1.28
10,CNC(=O)N1CC[C@@H]2CN(Cc3cccc(Cl)c3)S(=O)(=O)[C@@H]2CC1,0.748
11,CC(=O)N1CCN(C(=O)NC(C)C)CC2(CNC(=O)C2)C1 (stereo not drawn),-1.63
12,CNC(=O)CS(=O)(=O)C1CCN(S(=O)(=O)c2c(F)cccc2F)CC1,-22
13,COCCN1C(=O)CC(N2CCN(c3ccc(F)cc3)CC2)C1=O (stereo not drawn),-9.26
14,CCS(=O)(=O)Nc1cnn(Cc2cccc(C)c2)c1,0.724
15,CC1CCCCN1C(=O)COCc1nc(-c2ccncc2)no1 (stereo not drawn),1.79
16,CN(C1CCCN(c2ccccn2)C1)S(C)(=O)=O (stereo not drawn),1.07
17,CN(C(=O)c1ccon1)[C@@H]1CCC[C@@H](Oc2ccccc2)[C@@H]1O,-17.5
18,C[C@@H]1C[C@H](C(F)(F)F)n2nc(C3CCN(S(=O)(=O)N(C)C)CC3)cc2N1,-17.9
19,Cc1cc(CCC(N)=O)cc(C2CCCN2Cc2ccnn2C)n1 (stereo not drawn),-19.8
20,CN(Cc1ccccn1)C(=O)Nc1cc(C(F)(F)F)c[nH]c1=O,8.36
21,CCC(NC(=O)NC1CCN(S(C)(=O)=O)CC1)c1cccs1 (stereo not drawn),-11.6
22,CC(NS(=O)(=O)N(C)C(C)C)C(=O)N(C)C (stereo not drawn),7.95

row,SMILES,cytotoxicity at 10 µM [%]
1,CCN(Cc1cccnc1)C1CCN(c2ccccc2)C1=O (stereo not drawn),-0.483
2,Cc1n[nH]c(C)c1CNCC(O)c1ccc(F)c(F)c1 (stereo not drawn),4.32
3,O=C(Cc1ccc(Br)s1)NCC(=O)Nc1cn[nH]c1,2.06
4,O=C(CN1CCN(c2ncnc3cccc(F)c23)CC1)N1CCCC1,3.65
5,CC1(NC(=O)CNC(=O)C(C)(C)C)CCc2ccccc2C1 (stereo not drawn),-3.67
6,Cc1n[nH]c(C)c1CCC(=O)NC1CCCN(c2ccccc2F)C1 (stereo not drawn),-13.7
7,CC(C)CN1CC(C(=O)NCCc2ccc(OC(F)F)cc2)CC1=O (stereo not drawn),5.04
8,CC1CN(C(=O)NCc2cnn(-c3ccc(F)cc3F)c2)CCO1 (stereo not drawn),2.18
9,Cc1n[nH]c(C)c1NC(=O)CN1CCc2c(nc(C(C)C)n2C)C1,-5.68
10,COc1ccc(C(=O)NS(=O)(=O)c2cncc(Br)c2)cc1,-1.91
11,Cc1cc(CNC(=O)NC(C)c2ccccc2)no1 (stereo not drawn),10.4
12,COCCNC(=O)NC(C)COc1ccc(F)cc1F (stereo not drawn),4.14
13,COc1cc(C(C)=O)ccc1SCC(=O)Nc1ccc(C)cn1,4.43
14,CC(C)(C)Cc1noc2ncc(C(=O)N3CCCSCC3)cc12,-20.5
15,CNS(=O)(=O)CC(=O)N(Cc1ccsc1)c1ccccc1,-2.4
16,C[S+]([O-])CCNCc1ccc(OCc2cscn2)cc1 (stereo not drawn),-138
17,Cc1ccc(-n2ccnc2)c(C(=O)NCCOCC2CCCO2)c1 (stereo not drawn),-139
18,COc1ccc(C)cc1-c1csc(Cn2ccc(=O)[nH]c2=O)n1,4.16
19,CC(NC(=O)CCc1cccc(OC2CCCC2)c1)c1nncn1C (stereo not drawn),7.2
20,Cc1ccc(S(=O)(=O)CCC(=O)NCc2nnc3n2CCC3)cc1,3.55
21,Cc1ncccc1C(=O)Nc1cccc(OCC(F)F)n1,-7.79
22,O=C(CCc1nc(C2CC2)no1)c1ccc(F)c(F)c1,0.923

row,SMILES,cytotoxicity at 10 µM [%]
1,CCN(CC1CCOC1)C(=O)c1ccn(-c2ccc(OC)cc2)n1 (stereo not drawn),-4.19
2,CC(C)N(CC(N)=O)Cc1cccc(C(F)(F)F)c1,0.292
3,CC(NC(=O)C1=NN(C)C(=O)CC1)c1ccc(F)cc1F (stereo not drawn),-4.4
4,O=C(NCc1n[nH]c2c1CCCCC2)c1cnn2c1CCCC2,13.6
5,NC(=O)[C@H]1CCCN1C(=O)c1csc(-c2ccc(C(F)(F)F)cc2)n1,-0.187
6,CCc1ccc(CN(Cc2ccccc2)CC(C)CO)nc1 (stereo not drawn),9.11
7,CN1CCN2CCN(C(=O)c3cnn4cc(CCO)cnc34)CC2C1 (stereo not drawn),7.04
8,Cc1ccc(CN2CCNC(C(=O)NC3CC3)C2)cc1C (stereo not drawn),-3.41
9,COCC1(C(=O)N2CCC(c3nccn3CC3CC3)CC2)CCC1,4.5
10,CC(C)NC(=O)[C@@H]1C[C@@H](N)CN1C(=O)CCSCc1ccccc1,0.719
11,Nc1nccc(N2C[C@@H](CN3CCCCC3)[C@@H](CO)C2)n1,-2.16
12,Cc1cc(NCc2cc3n(n2)CCCN(C(=O)C2CCC2)C3)ncn1,-136
13,COCCn1c(CN2CCCCO2)cnc1S(=O)(=O)CC1CCCCC1,-6.58
14,CN1C[C@@H](n2cnc(-c3ccccc3)c2-c2ncc[nH]2)C[C@H]1C(=O)O,-4.75
15,Cn1c(CN2CCCCC2)nnc1C1CCCN(c2ccncc2F)C1 (stereo not drawn),-0.37
16,Cc1ccc(N(CC(=O)NCc2nnc3n2CCC3)S(C)(=O)=O)cc1,-4.66
17,COc1nccnc1-c1cc(NC2CCNCC2)nc2[nH]ccc12,-10.7
18,O=C(c1ccc[nH]1)N1CCC(c2nccn2Cc2ccncc2)CC1,-16.8
19,CCNC(=O)[C@@H]1C[C@@H](NC(=O)c2cccnc2O)CN1Cc1ccsc1,-5.39
20,Cc1cc(C)n(CC2CN(CC(=O)NC3(C#N)CCCC3)CCO2)n1 (stereo not drawn),-2.49
21,COc1c(C)cnc(CN2CCC(N(C)C(=O)C3CC3)CC2)c1C,-2.74
22,Cc1nn(C)c(C)c1C1COCCN1C(=O)c1cc(F)ccc1F (stereo not drawn),3.38

row,SMILES,cytotoxicity at 10 µM [%]
1,O=C(O)c1c[nH]c2cc(NS(=O)(=O)c3ccc(Cl)cc3F)ccc12,-1.2
2,O=C(NCCNc1ncccn1)C1CCN(C(=O)c2ccoc2)CC1,-12.6
3,CC(c1nc(C2CC2)no1)N1CCN(CCCN2CCCC2=O)CC1 (stereo not drawn),-13.4
4,Cc1n[nH]c(C)c1C1COCCN1C(=O)c1n[nH]c2ccccc12 (stereo not drawn),-3.63
5,Cc1nc(C2CCCN(C(=O)c3ccc(Cl)cn3)C2)no1 (stereo not drawn),-10.4
6,CCc1nc(CN2CCN(C(=O)N3CCCCC3)CC2)cs1,-16
7,Cc1csc(C2CCCN(C(=O)c3c(C)nn4cccnc34)C2)n1 (stereo not drawn),-10.4
8,CN(C)C(=O)CN1CCN(C(=O)c2cnn(-c3ccccc3Cl)c2)CC1,-3.67
9,CC(Cn1cccn1)NCc1csc(COc2ccccc2)n1 (stereo not drawn),-8.51
10,COc1ccc(Cl)cc1C(=O)N1CCCC(c2cc(C)[nH]n2)C1 (stereo not drawn),-10.1
11,CNC(=O)c1ccc(CNC(=O)NCCN(C)C2CCCC2)cc1,-7.66
12,CCOc1ncccc1NC(=O)NC1CCCN(S(C)(=O)=O)C1 (stereo not drawn),-3.62
13,COc1ccc(CC(=O)N2CCCCC2Cn2cc(C)cn2)cc1F (stereo not drawn),-14.1
14,COc1c(C2CCCN2C(=O)c2ccc3[nH]cnc3c2)c(C)nn1C (stereo not drawn),-8.04
15,Cc1oc(-c2ccco2)nc1CC(=O)N1CCN(CC(C)O)CC1 (stereo not drawn),-11.4
16,Cc1nc(CN2CCCC(N(C)Cc3cnc(C)s3)C2)no1 (stereo not drawn),2.76
17,O=C(Cc1cccc(F)c1)NCCNCc1cccc(O)c1,-9.5
18,O=C(NCCc1ccccn1)C1=NN(c2ccccc2)C(=O)CN1,-1.96
19,CCn1cnnc1C1CCN(C(=O)c2ccc(Cl)s2)CC1,-12.2
20,O=C(c1n[nH]c2ccccc12)N1CCCC1c1noc(C2CC2)n1 (stereo not drawn),-10.8
21,CC(=O)NC1CCCN(C(=O)c2ccc(Br)cc2O)C1 (stereo not drawn),-10.4
22,CCOc1ccccc1-c1noc(CN2CC(n3cccn3)C2)n1,-2.79

row,SMILES,cytotoxicity at 10 µM [%]
1,CC(=O)NCC(=O)N1CCc2c(CNc3ncccn3)cncc2C1,1.59
2,O=C1[C@H]2CN(C3CCOCC3)C[C@H]2CN1Cc1ccncc1,-124
3,Cc1cc(CN2C[C@@H]3COC[C@]3(CNC(=O)c3ccsc3)C2)no1,1.41
4,O=C(NCC1CC1)[C@H]1C[C@@H]2[C@@H](C1)OCCN2Cc1cccnc1,4.09
5,CCN1C(=O)C2(CCN(CCN(C)C)CC2)c2ccccc21,-112
6,CN(C)CCOCC1CN(Cc2ccccn2)Cc2nnn(C)c21 (stereo not drawn),5.5
7,O=C(c1ncccn1)N1CCC[C@]2(C[C@@H](Oc3ncccc3F)CO2)C1,-4.28
8,c1ccc(CN2CC[C@@H]3[C@@H](CO[C@@H]3CNc3ncccn3)C2)nc1,-4.09
9,O=C(NCC1CC1)C1CN(Cc2ccncc2)Cc2ccnn2C1 (stereo not drawn),-0.902
10,CCc1ccc(CN2CCCn3c(nc(Cn4ccnc4)cc3=O)C2)o1,4.29
11,CN1CCC2(CCCN(c3nccc(C(F)(F)F)n3)C2)CC1,4.14
12,CCn1ncc2c1C(COC)CN(Cc1ccc(F)cc1)C2 (stereo not drawn),12.4
13,O=C(N1CCOCC1)N1CCc2ncnc(NC3CCC3)c2CC1,-1.92
14,CC(=O)N1CC(=O)N(c2ccsc2)CC12CCN(Cc1ccccn1)C2 (stereo not drawn),13
15,O=C(c1ccsc1)N1CCO[C@@H]2CN(Cc3cccs3)C[C@@H]2C1,-133
16,Cc1csc(CN2C[C@@H]3COC[C@]3(COCC(=O)N(C)C)C2)n1,0.851
17,Cc1ccc(O[C@@H]2C[C@H]3CN(C(=O)c4cccnc4)CCN3C2)cc1,1.06
18,COc1ncccc1CN1C[C@@H]2COC[C@]2(COc2cccnc2)C1,-0.182
19,Cc1cccc(C(=O)N2C[C@@H]3C(CC(=O)N4CCCC4)[C@@H]3C2)n1 (stereo partly drawn),1.82
20,COc1ccc(C2c3c(n[nH]c3C)N=C3COC(=O)C32)cc1OC (stereo not drawn),7.98
